One molecule from ChEMBL document CHEMBL3414463, “Discovery of potent and selective 8-fluorotriazolopyridine c-Met inhibitors” (J Med Chem, 2015) can be followed below.

Series [1] concerns Mus musculus. Put plainly: Inhibition of human recombinant HGF-stimulated c-Met autophosphorylation in Balb/c mouse assessed as relative phospho c-Met level at 10 mg/kg, po administered as single dose and measured 9 hrs before mouse sacrifice by electrochemiluminescence immunoassay. Format: functional. Also noted: scale not given: the % may be the effect or the level left. The procedure, abridged: (§1)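 Mice received a single 10 mg/kg oral dose. Human recombinant HGF (12 μg) was given IV at 1, 3, 6, 9, 12 or 24 h postdose, and liver was harvested 5 min later. Liver phospho-c-Met was measured by electrochemiluminescent immunoassay. Mean ± SD, n = 3; ANOVA with Bonferroni/Dunn test versus HGF control.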

The subject of series [2] is Liver microsome. As to the kind of experiment: Drug metabolism in rat liver microsomes assessed as formation of (S)-2-(6-(1-(8-fluoro-6-(3-methylisoxazol-5-yl)-[1,2,4]triazolo[4,3-a]pyridin-3-yl)ethyl)quinolin-3-yloxy)ethanol in presence of NADPH by LC-MS/MS method. Format: ADME. The method in brief:
(§2)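 Compound incubated with NADPH in mouse, rat, dog, monkey or human liver microsomes. Metabolites were identified by accurate mass spectrometry and MS/MS, and selected ion chromatograms were used to build metabolite profiles.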

The subject of series [3] is Liver microsome. As to the kind of experiment: Drug metabolism in dog liver microsomes assessed as formation of (S)-2-(6-(1-(8-fluoro-6-(3-methylisoxazol-5-yl)-[1,2,4]triazolo[4,3-a]pyridin-3-yl)ethyl)quinolin-3-yloxy)acetic acid in presence of NADPH by LC-MS/MS method. Format: ADME, Canis lupus familiaris. The method in brief: as §2
A general note: Liver microsomes are a subcellular fraction often used to study metabolism.

The subject of series [4] is Rattus norvegicus. As to the kind of experiment: Clearance in Sprague-Dawley rat at 0.25 mg/kg, iv. Format: ADME, organism-based. Set-up: dose 0.25 mg/kg, route intravenous. The conditions noted are these: in vivo.
Series [5] concerns the target T1, Hepatocyte growth factor receptor (Homo sapiens, UniProt P08581). Put plainly: Inhibition of recombinant c-Met kinase domain (unknown origin) incubated for 30 mins using gastrin peptide substrate by HTRF assay. Background: TR-FRET usually uses a lanthanide donor and a delayed reading to cut background.
Series [6] deals with T1, Hepatocyte growth factor receptor. Put plainly: Inhibition of HGF-stimulated c-Met autophosphorylation in serum starved human PC3 cells pre-incubated for 1 hr followed by human recombinant HGF stimulation for 10 mins by quantitative electrochemiluminescence immunoassay. The format is cell-based, PC-3. The procedure, abridged:
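Serum-starved PC-3 cells (plated in high-glucose DMEM/10% FBS, then 16 h in low-glucose DMEM with 0.1% BSA) were treated with a 10-point inhibitor dilution for 1 h at 37 °C. Cells were then stimulated with 200 ng/mL recombinant human HGF for 10 min and lysed. Phospho-c-Met was captured with biotinylated anti-c-Met and 4G10 by electrochemiluminescence. IC50, n ≥ 2.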

The test system of series [7] is Liver microsome. As to the kind of experiment: Drug metabolism in human liver microsomes assessed as formation of (S)-2-(6-(1-(8-fluoro-6-(3-methylisoxazol-5-yl)-[1,2,4]triazolo[4,3-a]pyridin-3-yl)ethyl)quinolin-3-yloxy)ethanol in presence of NADPH by LC-MS/MS method. Format: ADME. The method in brief:
as §2

A short description of series [8]: Drug metabolism in monkey liver microsomes assessed as formation of (S)-2-(6-(1-(8-fluoro-6-(3-methylisoxazol-5-yl)-[1,2,4]triazolo[4,3-a]pyridin-3-yl)ethyl)quinolin-3-yloxy)ethanol in presence of NADPH by LC-MS/MS method. Conditions: rhesus monkey. Format: ADME, Macaca mulatta. The method in brief: as §2
Series [9] deals with Rattus norvegicus. Put plainly: AUC (0 to infinity) in Sprague-Dawley rat at 0.25 mg/kg, iv. The format is ADME, organism-based, Plasma. Also noted: dose 0.25 mg/kg, route intravenous, time infinity. The conditions noted are these: in vivo.
In series [10] the test system is Liver microsome. Put plainly: Drug metabolism in dog liver microsomes assessed as formation of (S)-2-(6-(1-(8-fluoro-6-(3-methylisoxazol-5-yl)-[1,2,4]triazolo[4,3-a]pyridin-3-yl)ethyl)quinolin-3-yloxy)ethanol in presence of NADPH by LC-MS/MS method. Format: ADME, Canis lupus familiaris. The procedure, abridged:
as §2

In series [11] the test system is Mus musculus. Put plainly: Inhibition of human recombinant HGF-stimulated c-Met autophosphorylation in Balb/c mouse assessed as relative phospho c-Met level at 10 mg/kg, po administered as single dose and measured 1 hr before mouse sacrifice by electrochemiluminescence immunoassay. The format is functional. Also noted: scale not given: the % may be the effect or the level left. The procedure, abridged:
as §1

Series [12] is described as follows: Drug metabolism in mouse liver microsomes assessed as formation of (S)-2-(6-(1-(8-fluoro-6-(3-methylisoxazol-5-yl)-[1,2,4]triazolo[4,3-a]pyridin-3-yl)ethyl)quinolin-3-yloxy)ethanol in presence of NADPH by LC-MS/MS method. Format: ADME. The method in brief: as §2
Series [13] can be described thus: Volume of distribution at steady state in Sprague-Dawley rat at 0.25 mg/kg, iv. Format: ADME, organism-based. Also noted: dose 0.25 mg/kg, route intravenous. Conditions: in vivo, read-out: Vdss. The procedure, abridged: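 Male Sprague-Dawley rats were given a single IV dose of 0.25 mg/kg. The vehicle was DMSO, or for some compounds 20% (w/v) hydroxypropyl β-cyclodextrin in water adjusted to pH 3.5 with MSA. NC marks cases where the terminal disposition rate constant could not be characterized for lack of slope.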

Series [14] has as its system Mus musculus. As to the kind of experiment: Inhibition of human recombinant HGF-stimulated c-Met autophosphorylation in Balb/c mouse assessed as relative phospho c-Met level at 10 mg/kg, po administered as single dose and measured 6 hrs before mouse sacrifice by electrochemiluminescence immunoassay. Format: functional. Set-up: scale not given: the % may be the effect or the level left. The procedure, abridged:
as §1

Series [15] concerns Mus musculus. Put plainly: Inhibition of human recombinant HGF-stimulated c-Met autophosphorylation in Balb/c mouse assessed as relative phospho c-Met level at 10 mg/kg, po administered as single dose and measured 24 hrs before mouse sacrifice by electrochemiluminescence immunoassay. The format is functional. Also noted: scale not given: the % may be the effect or the level left. The method in brief: as §1

Series [16] has as its system Liver microsome. Put plainly: Unbound clearance rat liver microsomes at 1 uM in presence of NADPH by LC-MS/MS method. The format is ADME. The method in brief: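 Aliquots were taken at 0, 10, 20, 30 and 40 min, quenched with an equal volume of acetonitrile, centrifuged and analysed by LC/MS/MS.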
Series [17] can be described thus: Drug metabolism in mouse liver microsomes assessed as formation of (S)-2-(6-(1-(8-fluoro-6-(3-methylisoxazol-5-yl)-[1,2,4]triazolo[4,3-a]pyridin-3-yl)ethyl)quinolin-3-yloxy)acetic acid in presence of NADPH by LC-MS/MS method. Format: ADME. The procedure, abridged:
as §2

Series [18] concerns Liver microsome. Put plainly: Drug metabolism in rat liver microsomes assessed as formation of (S)-2-(6-(1-(8-fluoro-6-(3-methylisoxazol-5-yl)-[1,2,4]triazolo[4,3-a]pyridin-3-yl)ethyl)quinolin-3-yloxy)acetic acid in presence of NADPH by LC-MS/MS method. Format: ADME. The method in brief: as §2
In series [19] the test system is Mus musculus. Put plainly: Inhibition of human recombinant HGF-stimulated c-Met autophosphorylation in Balb/c mouse assessed as relative phospho c-Met level at 10 mg/kg, po administered as single dose and measured 3 hrs before mouse sacrifice by electrochemiluminescence immunoassay. Set-up: scale not given: the % may be the effect or the level left. Format: functional. The procedure, abridged:
as §1

Series [20] is described as follows: Half life in Sprague-Dawley rat at 0.25 mg/kg, iv. Format: ADME, organism-based. Set-up: dose 0.25 mg/kg, route intravenous. Conditions: in vivo.
The nature of series [21]: Drug metabolism in monkey liver microsomes assessed as formation of (S)-2-(6-(1-(8-fluoro-6-(3-methylisoxazol-5-yl)-[1,2,4]triazolo[4,3-a]pyridin-3-yl)ethyl)quinolin-3-yloxy)acetic acid in presence of NADPH by LC-MS/MS method. The format is ADME, Macaca mulatta. The conditions noted are these: rhesus monkey. The method in brief:
as §2

A short description of series [22]: Oral bioavailability in Sprague-Dawley rat at 2 mg/kg. Format: ADME, organism-based. The conditions noted are these: in vivo. The procedure, abridged:
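Male Sprague-Dawley rats given 2.0 mg/kg orally in 2% (w/v) hydroxypropylmethylcellulose, 1% (w/v) Tween 80 in water, pH 2.2 (adjusted with HCl or MSA). Some inhibitors instead used 10% (v/v) dimethylacetamide in the same vehicle.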

In series [23] the test system is Mus musculus. As to the kind of experiment: Inhibition of human recombinant HGF-stimulated c-Met autophosphorylation in Balb/c mouse assessed as relative phospho c-Met level at 10 mg/kg, po administered as single dose and measured 12 hrs before mouse sacrifice by electrochemiluminescence immunoassay. The format is functional. Also noted: scale not given: the % may be the effect or the level left. The method in brief: as §1

The subject of series [24] is Liver microsome. As to the kind of experiment: Drug metabolism in human liver microsomes assessed as formation of (S)-2-(6-(1-(8-fluoro-6-(3-methylisoxazol-5-yl)-[1,2,4]triazolo[4,3-a]pyridin-3-yl)ethyl)quinolin-3-yloxy)acetic acid in presence of NADPH by LC-MS/MS method. The format is ADME. The procedure, abridged:
as §2

T1 sequence (P08581 whole entry, the tested form may be a part): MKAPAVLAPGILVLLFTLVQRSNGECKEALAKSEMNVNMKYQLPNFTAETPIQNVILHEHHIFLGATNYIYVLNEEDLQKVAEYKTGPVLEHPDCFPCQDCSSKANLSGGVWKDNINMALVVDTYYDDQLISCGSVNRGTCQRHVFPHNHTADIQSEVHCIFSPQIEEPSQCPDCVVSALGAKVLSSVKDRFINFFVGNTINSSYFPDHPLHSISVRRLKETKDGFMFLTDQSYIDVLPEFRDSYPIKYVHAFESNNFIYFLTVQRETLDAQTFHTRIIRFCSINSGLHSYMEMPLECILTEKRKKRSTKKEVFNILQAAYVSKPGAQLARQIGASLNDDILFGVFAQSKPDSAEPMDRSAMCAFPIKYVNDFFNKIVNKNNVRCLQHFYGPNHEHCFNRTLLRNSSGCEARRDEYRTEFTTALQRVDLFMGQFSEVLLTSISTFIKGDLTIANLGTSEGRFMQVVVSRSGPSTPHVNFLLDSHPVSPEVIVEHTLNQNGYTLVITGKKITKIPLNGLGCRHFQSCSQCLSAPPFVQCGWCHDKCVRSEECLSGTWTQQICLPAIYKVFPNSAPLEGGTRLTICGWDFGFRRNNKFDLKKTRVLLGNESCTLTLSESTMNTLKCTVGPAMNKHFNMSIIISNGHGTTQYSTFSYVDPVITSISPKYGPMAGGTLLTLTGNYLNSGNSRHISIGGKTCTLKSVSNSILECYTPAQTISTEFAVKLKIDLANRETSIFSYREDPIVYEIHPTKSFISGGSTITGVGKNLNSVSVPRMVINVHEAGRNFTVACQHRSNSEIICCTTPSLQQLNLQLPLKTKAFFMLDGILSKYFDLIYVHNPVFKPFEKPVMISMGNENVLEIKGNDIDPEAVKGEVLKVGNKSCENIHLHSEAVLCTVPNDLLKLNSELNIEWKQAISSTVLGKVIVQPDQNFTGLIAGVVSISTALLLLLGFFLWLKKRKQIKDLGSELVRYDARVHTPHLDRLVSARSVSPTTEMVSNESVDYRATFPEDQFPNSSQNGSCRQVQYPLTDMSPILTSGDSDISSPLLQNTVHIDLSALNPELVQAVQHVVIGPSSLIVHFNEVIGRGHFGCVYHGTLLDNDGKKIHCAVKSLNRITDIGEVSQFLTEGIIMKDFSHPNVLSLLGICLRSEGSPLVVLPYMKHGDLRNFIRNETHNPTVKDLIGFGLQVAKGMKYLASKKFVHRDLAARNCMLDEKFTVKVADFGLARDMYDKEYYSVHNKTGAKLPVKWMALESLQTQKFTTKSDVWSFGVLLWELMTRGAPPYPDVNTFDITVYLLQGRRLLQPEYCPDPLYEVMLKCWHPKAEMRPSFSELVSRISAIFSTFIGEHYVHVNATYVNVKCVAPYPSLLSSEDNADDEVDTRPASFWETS

As to `COCCOc1cnc2ccc([C@H](C)c3nnc4c(F)cc(-c5cc(C)no5)cn34)cc2c1`, the Activity in the series on Mus musculus [1] is 64%; in the series with Mus musculus [11], 96%; in the series with Mus musculus [14] it was 94%; with Mus musculus [15] it was 27%; with Mus musculus [19], 99%; in the series on Mus musculus [23] it was 47%. Further, the Drug metabolism entry (in the series with Liver microsome [2]; with Liver microsome [3]; in the series with Liver microsome [7]; in series [8]; in the series on Liver microsome [10]; in series [12]) was “metabolite_detected” each time. Also, the Drug metabolism entry (in series [17]; with Liver microsome [18]; in [21]; in the series with Liver microsome [24]) was “metabolite_detected” throughout. The CL in the series with Rattus norvegicus [4] worked out at 9.5 mL/min/kg. The IC50 (commonly the concentration that inhibits the measured activity by half) in [5] was 1 nM; in series [6], 5 nM. Moreover, in the series with Rattus norvegicus [9], the AUC (as a rule, the area under the concentration-time curve, a measure of exposure) came to 3.1 µM·h. In addition, the Vd in series [13] is 4.9 L/kg. Also, in the series on Liver microsome [16], the CL free turned out to be 417 mL/min/kg. Besides, the half-life – broadly, how long it takes for the measured level to halve – in series [20] was 4.2 h. Moreover, the bioavailability (as a rule, the share of a dose that reaches the circulation, judged against a reference dose that is usually intravenous) in series [22] is 46%.
